The values below come from ChEMBL document CHEMBL1157934, “Sugar-based peptidomimetics as potential inhibitors of the vascular endothelium growth factor binding to neuropilin-1” (Bioorg Med Chem, 2010).

The target in assay [1] is T1, Neuropilin-1 (Homo sapiens, UniProt O14786). Description: Inhibition of biotinylated VEGF165 binding to recombinant NRP1 at 100 uM after 2 hrs by competitive binding assay. In short, it runs like this:
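NRP-1-coated wells were blocked with PBS/0.5% BSA for 1 h at 37 °C. Biotinylated VEGF165 was added with competitor at 100 µM for 2 h at room temperature, then washed. Detection used streptavidin-HRP, 20 min at room temperature, stop solution and OD at 450 nm. Results are absorbance relative to blocking-buffer-only wells, three wells per condition.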

Assay [2] deals with T1, Neuropilin-1. Description: Displacement of biotinylated VEGF165 from recombinant NRP1 after 2 hrs by competitive binding assay. In short, it runs like this:
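Plates coated overnight at room temperature with recombinant chimeric NRP-1 in PBS, then blocked with PBS/0.5% BSA for 1 h at 37 °C. Biotinylated VEGF165 (5 ng/mL; 110 pM), with heparin present, competed with increasing competitor concentrations for 2 h at room temperature. Bound label was detected with streptavidin-HRP, 20 min at room temperature, then stopped and read at 450 nm. IC50 was derived by the median effect method.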

For assay [3], the target named is T1, Neuropilin-1. Kind of assay: Inhibition of VEGF binding to NRP1 expressed in CHO cells. The format is cell-based.

Calls of active or inactive are those of the source. No cut-off for these calls is given here. Residues, ends and D or L forms follow the SMILES beside them. *: point of attachment. X1 = O=C(c1ccc(-c2c3nc(c(-c4ccccc4)c4ccc([nH]4)c(-c4ccccc4)c4nc(c(-c5ccccc5)c5ccc2[nH]5)C=C4)CC3)cc1)*; Ahx = NCCCCCC(=O)O

T1 sequence (O14786 whole entry): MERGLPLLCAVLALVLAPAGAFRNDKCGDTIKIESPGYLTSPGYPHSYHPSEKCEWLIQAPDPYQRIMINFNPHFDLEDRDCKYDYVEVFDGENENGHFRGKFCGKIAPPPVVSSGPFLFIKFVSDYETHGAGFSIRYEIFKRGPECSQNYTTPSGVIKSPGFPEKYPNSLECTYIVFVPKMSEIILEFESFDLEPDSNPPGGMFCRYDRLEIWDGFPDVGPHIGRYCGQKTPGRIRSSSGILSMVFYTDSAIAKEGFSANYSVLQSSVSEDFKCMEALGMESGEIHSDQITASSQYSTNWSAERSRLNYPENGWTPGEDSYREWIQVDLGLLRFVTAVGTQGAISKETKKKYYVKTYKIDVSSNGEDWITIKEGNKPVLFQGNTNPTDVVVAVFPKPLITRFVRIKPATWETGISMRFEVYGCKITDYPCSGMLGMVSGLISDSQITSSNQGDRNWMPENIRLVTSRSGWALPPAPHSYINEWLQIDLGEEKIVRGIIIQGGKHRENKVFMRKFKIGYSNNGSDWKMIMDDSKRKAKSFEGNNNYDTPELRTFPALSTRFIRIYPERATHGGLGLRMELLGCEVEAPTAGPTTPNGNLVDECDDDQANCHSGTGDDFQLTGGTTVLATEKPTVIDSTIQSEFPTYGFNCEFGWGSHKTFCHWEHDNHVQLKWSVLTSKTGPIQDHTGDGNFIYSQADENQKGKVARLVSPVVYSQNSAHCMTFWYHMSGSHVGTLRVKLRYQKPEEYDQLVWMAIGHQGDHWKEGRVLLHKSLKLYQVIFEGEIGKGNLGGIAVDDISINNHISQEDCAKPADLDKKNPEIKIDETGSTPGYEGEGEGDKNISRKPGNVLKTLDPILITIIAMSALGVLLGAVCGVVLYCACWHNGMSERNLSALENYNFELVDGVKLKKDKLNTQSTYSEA

In the case of `CC1(C)O[C@@H]2[C@H](O1)[C@H](CNCCNC(=O)OCc1ccccc1)O[C@@H]2CC(=O)NCCc1c[nH]c2ccccc12`, the inhibition entry at Neuropilin-1 [1] is “Active”. Still for that read-out and setting: as for `COC(=O)[C@H](CCCNC(=N)N)NC[C@@H]1O[C@H](CC(=O)NCCc2c[nH]c3ccccc23)[C@@H]2OC(C)(C)O[C@@H]21`, the entry is “Active”. Still for that read-out and setting: under `CC1(C)O[C@@H]2[C@H](O1)[C@H](CNCc1nc3ccccc3[nH]1)O[C@@H]2CC(=O)NCCc1c[nH]c2ccccc12` stands “Active”; under `CC(C)(C)OC(=O)/N=C(\NCCNC[C@@H]1O[C@H](CC(=O)NCCc2c[nH]c3ccccc23)[C@@H]2OC(C)(C)O[C@@H]21)NC(=O)OC(C)(C)C`, “Active”.

On to `CC(=O)O[C@H](C)CNC(=O)C[C@H]1O[C@@H](CNCCc2nc3ccccc3[nH]2)[C@H]2OC(C)(C)O[C@H]21`, for which the inhibition result on Neuropilin-1 [1] is “Active”. Consider `C[C@@H](O)CNC(=O)C[C@H]1O[C@@H](CNCc2ccncc2)[C@H]2OC(C)(C)O[C@H]21`, for which the inhibition entry at Neuropilin-1 [1] was “Active”.

With `CC(=O)O[C@H](C)CNC(=O)C[C@H]1O[C@@H](CNCCN)[C@H]2OC(C)(C)O[C@H]21`, the inhibition result at Neuropilin-1 [1] was “Active”.

On to `CC1(C)O[C@@H]2[C@H](O1)[C@H](CN[C@@H](CCCNC(=N)N)C(=O)O)O[C@@H]2CC(=O)NCCc1c[nH]c2ccccc12`, for which, on Neuropilin-1 [1], the inhibition result is “Active”. Still for that read-out and setting: under `CC1(C)O[C@@H]2[C@H](O1)[C@H](CNCCc1nc3ccccc3[nH]1)O[C@@H]2CC(=O)NCCc1c[nH]c2ccccc12` stands “Active”; under `CC(=O)O[C@H](C)CNC(=O)C[C@H]1O[C@@H](CNCCNc2ccccn2)[C@H]2OC(C)(C)O[C@H]21`, “Active”; under `CC(=O)O[C@H](C)CNC(=O)C[C@H]1O[C@@H](CNCCNC(=O)OCc2ccccc2)[C@H]2OC(C)(C)O[C@H]21`, “Active”. For `CC1(C)O[C@@H]2[C@H](O1)[C@H](CNCCNc1ncccn1)O[C@@H]2CC(=O)NCCc1c[nH]c2ccccc12`, the inhibition entry on Neuropilin-1 [1] was “Active”. The same measure, in the same setting: under `CC(=O)O[C@H](C)CNC(=O)C[C@H]1O[C@@H](CN(CCN/C(=N/C(=O)OCc2ccccc2)NC(=O)OCc2ccccc2)/C(=N/C(=O)OCc2ccccc2)NC(=O)OCc2ccccc2)[C@H]2OC(C)(C)O[C@H]21` stands “Active”; under `C[C@@H](O)CNC(=O)C[C@H]1O[C@@H](CN(CCNC(=N)N)C(=N)N)[C@H]2OC(C)(C)O[C@H]21`, “Active”. For `CC(C)C[C@H](NC(=O)[C@H](Cc1c[nH]c2ccccc12)NC(=O)[C@@H](NC(=O)[C@H](C)NC(=O)CCCCCNC(=O)c1ccc(-c2c3nc(c(-c4ccccc4)c4ccc([nH]4)c(-c4ccccc4)c4nc(c(-c5ccccc5)c5ccc2[nH]5)C=C4)CC3)cc1)[C@@H](C)O)C(=O)N1CCC[C@H]1C(=O)N1CCC[C@H]1C(=O)N[C@@H](CCCNC(=N)N)C(=O)O` ({X1-Ahx}-ATWLPPR-OH), the IC50 at Neuropilin-1 [2] was found to be 171 µM. The inhibition result at Neuropilin-1 [1] is “Active”. In the case of `CC(=O)O[C@H](C)CNC(=O)C[C@H]1O[C@@H](CNCc2nc3ccccc3[nH]2)[C@H]2OC(C)(C)O[C@H]21`, the inhibition entry on Neuropilin-1 [1] was “Active”. Take `C[C@@H](O)CNC(=O)C[C@H]1O[C@@H](CNCc2nc3ccccc3[nH]2)[C@H]2OC(C)(C)O[C@H]21`: the inhibition entry at Neuropilin-1 [1] was “Active”. Same read-out and setting: as for `C[C@@H](O)CNC(=O)C[C@H]1O[C@@H](CNCc2ccccc2)[C@H]2OC(C)(C)O[C@H]21`, the entry is “Active”; as for `CC(=O)O[C@H](C)CNC(=O)C[C@H]1O[C@@H](CNCc2ccncc2)[C@H]2OC(C)(C)O[C@H]21`, “Active”. Still for that read-out and setting: as for `CC1(C)O[C@@H]2[C@H](O1)[C@H](CN1CCN(C(=N)N)C1=O)O[C@@H]2CC(=O)NCCc1c[nH]c2ccccc12`, the entry is “Active”; as for `C[C@@H](O)CNC(=O)C[C@H]1O[C@@H](CN[C@@H](CCCNC(=N)N)C(=O)O)[C@H]2OC(C)(C)O[C@H]21`, “Active”; as for `CC1(C)O[C@@H]2[C@H](O1)[C@H](CNCCNc1ccccn1)O[C@@H]2CC(=O)NCCc1c[nH]c2ccccc12`, “Active”.

Turning to `CC(C)(C)OC(=O)/N=C(/NC(=O)OC(C)(C)C)N1CCN(C[C@@H]2O[C@H](CC(=O)NCCc3c[nH]c4ccccc34)[C@@H]3OC(C)(C)O[C@@H]32)C1=O`, the inhibition entry on Neuropilin-1 [1] was “Active”. The same measure, in the same setting: as for `CC1(C)O[C@@H]2[C@H](O1)[C@H](CNCCNC(=N)N)O[C@@H]2CC(=O)NCCc1c[nH]c2ccccc12`, the entry is “Active”; as for `C[C@@H](O)CNC(=O)C[C@H]1O[C@@H](CNCCc2nc3ccccc3[nH]2)[C@H]2OC(C)(C)O[C@H]21`, “Active”; as for `COC(=O)[C@H](CCCNC(=N)N)NC[C@@H]1O[C@H](CC(=O)NC[C@@H](C)OC(C)=O)[C@@H]2OC(C)(C)O[C@@H]21`, “Active”. `CC1(C)O[C@@H]2[C@H](O1)[C@H](CNCc1ccccc1)O[C@@H]2CC(=O)NCCc1c[nH]c2ccccc12`: the inhibition entry on Neuropilin-1 [1] was “Active”. In the case of `CC1(C)O[C@@H]2[C@H](O1)[C@H](CN(CCNC(=N)N)C(=N)N)O[C@@H]2CC(=O)NCCc1c[nH]c2ccccc12`, the IC50 on Neuropilin-1 [2] is 92 µM. Further, the inhibition on Neuropilin-1 [1] worked out at 65%. For `CC1(C)O[C@@H]2[C@H](O1)[C@H](CNCc1ccncc1)O[C@@H]2CC(=O)NCCc1c[nH]c2ccccc12`, at Neuropilin-1 [1], the inhibition result is “Active”.

On to `CC1(C)O[C@@H]2[C@H](O1)[C@H](CNCCN)O[C@@H]2CC(=O)NCCc1c[nH]c2ccccc12`, for which the inhibition result at Neuropilin-1 [1] is “Active”.

In the case of `C[C@@H](O)CNC(=O)C[C@H]1O[C@@H](CNCCNc2ccccn2)[C@H]2OC(C)(C)O[C@H]21`, the inhibition entry on Neuropilin-1 [1] was “Active”.

As to `CC1(C)O[C@@H]2[C@H](O1)[C@H](CN(CCN/C(=N/C(=O)OCc1ccccc1)NC(=O)OCc1ccccc1)/C(=N/C(=O)OCc1ccccc1)NC(=O)OCc1ccccc1)O[C@@H]2CC(=O)NCCc1c[nH]c2ccccc12`, the inhibition result at Neuropilin-1 [1] was “Active”. As to H-ATWLPPR-OH, the IC50 on Neuropilin-1 [3] is 19 µM. For the same molecule, at Neuropilin-1 [1], the inhibition result was “Active”. Consider `CC(=O)O[C@H](C)CNC(=O)C[C@H]1O[C@@H](CNCCNC(=N)N)[C@H]2OC(C)(C)O[C@H]21`, for which the inhibition result at Neuropilin-1 [1] was “Active”.

As to `CC(=O)O[C@H](C)CNC(=O)C[C@H]1O[C@@H](CNCCN/C(=N\C(=O)OC(C)(C)C)NC(=O)OC(C)(C)C)[C@H]2OC(C)(C)O[C@H]21`, on Neuropilin-1 [1], the inhibition entry is “Active”.
